# Bioassay records as filed in PubChem BioAssay.
# Diaph act CS: diaphorase activation or chemical reduction counter-screen; AID 1229; activation factor at 20 µM; 190,000 compounds, 0.005% hits; Diaphorase/resazurin coupled assay, resorufin fluorescence, 16 min; active compounds read high; 1 = vehicle wells, 0 = NADH-free wells;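 active = diaphorase activity raised at least twofold by the compound at 20 µM; inactive = activation factor below 2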
#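 test system = bacterial diaphorase enzyme (C. kluyveri) | quantity = enzyme 0.07 U/mL final | reagent = NADH substrate 0.114 mM plus resazurin dye 0.1 mM, final | incubation = 16 min enzyme reaction, ambient temperature | buffer or medium = HEPES pH 7.4 buffer with MgCl2 and Tween 20 | signal = fluorescence of resorufin, 544 nm excitation, 590 nm emission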
# FLuc act counter: firefly luciferase counter-screen for stimulation assays; activation factor at 10 µM; ATPlite luciferase biochemical, luminescence, 10 min; 0 = ATP-free wells, 1 = DMSO control; 200,000 tested, under 10 active;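 active = luciferase activation factor, scaled between plate controls, of at least 2 with compound at 10 µM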
# Target sequence (P08659 whole entry, looked up): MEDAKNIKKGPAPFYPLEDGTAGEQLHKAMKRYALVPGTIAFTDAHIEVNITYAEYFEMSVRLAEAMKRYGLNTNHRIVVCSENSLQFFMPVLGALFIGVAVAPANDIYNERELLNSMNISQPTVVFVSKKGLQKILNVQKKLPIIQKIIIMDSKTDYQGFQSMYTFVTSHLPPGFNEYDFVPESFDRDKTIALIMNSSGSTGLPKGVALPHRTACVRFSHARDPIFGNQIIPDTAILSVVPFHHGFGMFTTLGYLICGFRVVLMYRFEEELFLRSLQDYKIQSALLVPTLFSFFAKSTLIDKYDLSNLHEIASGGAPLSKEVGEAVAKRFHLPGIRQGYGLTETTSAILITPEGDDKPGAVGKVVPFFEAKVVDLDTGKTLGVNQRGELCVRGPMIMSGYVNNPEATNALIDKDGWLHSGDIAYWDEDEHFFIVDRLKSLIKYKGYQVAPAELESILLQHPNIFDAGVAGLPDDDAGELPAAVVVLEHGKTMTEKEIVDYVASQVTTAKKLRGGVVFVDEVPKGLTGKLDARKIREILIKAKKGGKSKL
#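 Material: Luciferase/luciferin reagent mix | Doses: Test compounds dosed from 2 mM stocks in 100% DMSO | Timing: 10 min incubation after luciferase reagent addition, room temperature | Measured by: Luminescence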
# FLuc inh counter: Photinus pyralis luciferase inhibition counter-screen; ATPLite firefly luciferase biochemical luminescence, 10 min; inhibition, % at 10 µM; 200,000 compounds, 1.5% hits;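 active = inhibition above about 50% when tested at 10 µM, limit read from the data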
# G6PDH counter: counter-screen for G6PDH assay hits: L. mesenteroides G6PDH inhibition; AID 1020; Purified L. mesenteroides G6PDH, diaphorase/resazurin coupled fluorescence, 45 min; inhibition, % at 5 µM; 200,000 compounds, 0.12% hits; in the data active = inhibition above about 50%
# Diaphorase inh: inhibits diaphorase or chemically oxidizes, flagging diaphorase assay artifacts; diaphorase resazurin-to-resorufin fluorescence, NADH, 16 min; bacterial (C. kluyveri) enzyme, not human; inhibition, % at 20 µM; 190,000 compounds, 0.69% hits;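 active = primary screen inhibition at 20 µM above a set limit, cut at about 50% in these data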;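 note: plate controls were DMSO with full reaction for no effect and wells lacking NADH for full effect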
#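 System: Diaphorase enzyme from Clostridium kluyveri | Amount: Enzyme working solution with 0.14 U/mL diaphorase | Benchmarks: No-NADH positive control and DMSO neutral control | Signal: Fluorescence of resorufin formed from resazurin, Ex 544/Em 590 nm | Schedule: 16-min room-temperature incubation before reading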
# Numbers without * were called inactive; x = no result shown. An excerpt weighted towards active compounds, which were near 2.3% of everything screened.
SMILES,Diaph act CS,FLuc act counter,FLuc inh counter,G6PDH counter,Diaphorase inh
CCc1ccc(NC(=O)c2noc3c2CCC3)cc1,0.9,0.4,63.8*,2.1,10.6
N/C(=N\OC(=O)c1cccs1)c1cccc([N+](=O)[O-])c1,1,0.1,86.7*,-4.3,-0.8
CCOC(=O)N(C)S(=O)(=O)c1ccccc1[N+](=O)[O-],1,1,-0.4,2.1,0.6
CC(C(=O)Nc1ccc(S(=O)(=O)N2CCCCC2)cc1)N1CCN(c2ccccn2)CC1 (configuration not stated),1,1,-2.9,1.5,-4.7
c1ccc(CSc2ccc(-c3ccco3)nn2)cc1,0.9,0.2,82.6*,-15.3,13.4
Cc1ccc(-n2c(C)cc(C(=O)CSc3nncs3)c2C)cc1,0.9,0.5,53.7*,6.7,6.2
O=C1/C(=C/c2cccnc2)Sc2ccccc21,0.9,0.7,31.7,-2.3,12.6
COc1ccc(-n2c(C)cc(/C=C3/SC(=O)N(CC(=O)N4CCOCC4)C3=O)c2C)cc1,0.9,0.7,28.4,-17.9,10.1
COc1ccc(-n2c(NC(=O)c3ccc(Br)o3)c(C#N)c3nc4ccccc4nc32)cc1,0.4,1,-4.8,13.2,63.0*
O=C(O)c1cccc(N2C(=O)/C(=C/c3ccc(SCc4ccc(Cl)cc4)o3)SC2=S)c1,0.4,1,4.7,20.8,62.0*
Cc1nnc(NC(=O)c2ccc3c(c2)C(=O)N(CC2CCCO2)C3=O)s1 (configuration not stated),1,0.3,67.1*,11.1,4.1
Cc1c(C(=O)/C=C/c2cccs2)oc2ccc(F)cc12,0.9,0.2,84.5*,-2.4,8.5
COc1nc(C)ccc1-c1noc(-c2ccccn2)n1,1,0.3,68.7*,-10.6,0.3
O=C(Nc1nnc(-c2cccs2)s1)c1cccc(F)c1,1,0.9,7.0,6.7,4.9
Cc1c(Cl)cccc1N=Cc1ccc([N+](=O)[O-])s1,1,1.1,-7.4,4.5,4.5
O=C(N/N=C/C1CCCCC1)c1cc(Cl)ccc1O,1,0.5,50.3*,4.1,2.9
CNc1ccc(Br)cc(C(=O)/C=C/c2cccc(OC)c2OC)c1=O,0.4,1,4.7,25.1,58.9*
O=C(Nc1cccc(N=Cc2cc(Br)cc(Br)c2O)c1)c1ccco1,0.4,1.1,-5.7,39.4,55.0*
COc1cc(CN2CCCC(C(=O)c3ccc4c5c(cccc35)CC4)C2)cc(OC)c1O (configuration not stated),0.5,1.1,-6.7,62.1*,46.4
O=C(Nc1ccccc1F)Nc1ccc([N+](=O)[O-])cc1Cl,0.7,1,-4.8,2.1,27.3
Cc1cccnc1NC(=S)NC(=O)c1cccs1,0.8,0.3,70.6*,10.0,24.0
Brc1ccccc1-n1nnc(-c2nccs2)n1,0.9,0.5,51.3*,5.1,10.1
CCOc1ccc(/C=C\C(C)=N\O)cc1,0.8,0.3,69.0*,9.0,15.7
O=C(CSc1nc2ccccc2n1CCc1ccccc1)c1ccc(O)c(O)c1,0.4,1,-3.0,14.4,62.6*
O=C(Nc1ccc(NC(=O)c2ccco2)nc1)c1ccco1,0.9,0.2,84.0*,6.7,11.1
SMILES,Diaph act CS,FLuc act counter,FLuc inh counter,G6PDH counter,Diaphorase inh
Cc1cc(NC(=O)CN(C)C)c([N+](=O)[O-])cc1C,1.1,1,-3.0,15.0,-8.0
Cc1ccc2c(c1)[C@H]1OCC[C@H]1[C@@H](c1ccncc1)N2,0.8,1,-2.5,8.5,17.5
COc1ccc(/C=N/N2C(=O)c3ccccc3C2=O)cc1,0.9,0.3,74.0*,11.9,8.7
CCC(C)(C)n1nnnc1C(c1cc2ccc(OC)cc2[nH]c1=O)N1CCc2ccccc2C1 (configuration not stated),0.5,1,-4.6,3.5,47.0
Nc1ccc(C(=O)Nc2ccccc2C(=O)O)cc1,0.9,0.5,53.8*,-6.4,5.9
Cc1cc(C(=O)COC(=O)c2ccc[nH]c2=O)c(C)n1C,1,0.6,37.8,-2.6,2.5
O=C(NCCO)c1cc2ccccc2cc1O,0.5,1,-2.8,-1.9,52.5*
O=C(CCN1C(=O)CSC1=O)Nc1ccccc1,0.9,1,-2.3,1.5,8.6
CC(=O)c1sc(NC(=O)C2COc3ccccc3O2)nc1C (configuration not stated),1,0.4,59.9*,3.5,4.3
CCc1nnc(NC(=O)Nc2ccccc2OC)s1,0.9,1,-2.6,-1.4,10.9
Cc1cccc(NC(=O)CCC(=O)OCC(=O)c2ccc(Oc3ccc([N+](=O)[O-])cc3)cc2)c1,0.3,1.1,-5.6,-2.0,66.9*
Clc1ccc2nc(-c3ccc4c(c3)OCO4)cn2c1,0.9,0.1,93.0*,8.6,7.4
O=[N+]([O-])c1ccc(Sc2nccn2Cc2ccccc2)c([N+](=O)[O-])c1,0.9,1.1,-5.7,-6.2,12.8
N/C(=N\OC(=O)/C=C/c1ccc(Br)cc1)c1ccccn1,1.1,0.9,5.5,2.8,-7.7
Cc1ccc(CNC(=O)N[C@@H](Cc2ccccc2)C(=O)O)cc1,1,1,1.7,2.0,1.9
C/C(=N\NC(=O)c1nn(C)c(C)c1Br)c1ccc(NC(=O)c2ccccc2F)cc1,0.9,1.1,-7.5,-20.3,9.1
COc1ccc(O)c(/C=N/Nc2nc3ccccc3[nH]2)c1,1,0.5,48.0,6.3,-1.4
Cc1cccc(Cn2nnc3c2C(=O)c2ccccc2C3=O)c1,0.8,1.1,-7.6,54.1*,17.7
COC(=O)c1ccc(N2NC(=O)/C(=C/c3ccc(-c4ccc(Cl)c(C(=O)O)c4)o3)C2=O)cc1,0.3,0.8,16.4,-0.1,73.5*
O=c1c2sccc2n(Cc2cccc(F)c2)c(=O)n1-c1ccc(F)cc1,0.8,1,-2.4,2.5,17.9
Oc1c(CN2CCOCC2)ccc2ccccc12,0.6,1,-3.8,60.0*,40.9
c1ccc(CSc2ccc(-c3ccccn3)nn2)cc1,1.1,0.4,57.8*,8.6,-9.5
Cc1csc(NC(=O)c2ccco2)n1,0.8,1,-3.8,-11.8,17.6
Cc1ccccc1-c1nc2sc3c(c2c(=O)n1N)CCCC3,0.9,0.9,6.1,3.8,14.7
COc1cc2[nH]c(=O)n(CCCC(=O)N3CC=C(c4ccccc4)CC3)c(=O)c2cc1OC,0.4,1,-1.8,5.4,58.1*
Nc1ccc2oc(-c3cc(Br)ccc3Cl)nc2c1,0.7,1,2.4,6.4,28.9
